Reference: ChEMBL document CHEMBL1123436, “Comparative toxicities and analgesic activities of three monomethylated analogues of acetaminophen” (J Med Chem, 1986)
“And” between values parts separate entries of the source, which are not always exact repeats. Equal entries are not always repeated.

Columns and labels:
Mus musculus [1] = test: Time course of Distribution of Radioactivity in Mice spleen after 3 mmol/kg dose of the Compound after 1 h; assay type: ADME, organism-based; conditions: in vivo
Outline: (§1)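 Groups of 12 mice given [acetyl-14C]-labelled drug ip, 3 mmol/kg (0.45 mCi/mmol), housed individually with urine/feces separation. Four killed at each of 1, 3 and 24 h by exsanguination. Tissues (~100 mg) digested in Soluene 350; blood digested and peroxide-bleached; feces freeze-dried, rehydrated, digested and bleached. Scintillation counting; nmol equiv/mg tissue or per mL blood/urine, means ± SE (N = 4).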

Mus musculus [2] = test: Time course of Distribution of Radioactivity in Mice intestine after 3 mmol/kg dose of the Compound after 24 h; assay type: ADME, organism-based; conditions: in vivo; outline: as §1
Mus musculus [3] = test: Time course of Distribution of Radioactivity in Mice lungs/heart after 3 mmol/kg dose of the Compound after 1 h; assay type: ADME, organism-based, Lung; conditions: in vivo; outline: as §1
Mus musculus [4] = test: Time course of Distribution of Radioactivity in Mice feces after 3 mmol/kg dose of the Compound after 24 h; assay type: ADME, organism-based; conditions: in vivo; outline: as §1
Mus musculus [5] = test: Time course of Distribution of Radioactivity in Mice blood after 3 mmol/kg dose of the Compound after 24 h; assay type: ADME, organism-based; conditions: in vivo; outline: as §1
Mus musculus [6] = test: Time course of Distribution of Radioactivity in Mice spleen after 3 mmol/kg dose of the Compound after 24 h; assay type: ADME, organism-based; conditions: in vivo; outline: as §1
Mus musculus [7] = test: Time course of Distribution of Radioactivity in Mice blood after 3 mmol/kg dose of the Compound after 3 h; assay type: ADME, organism-based; conditions: in vivo; outline: as §1
Mus musculus [8] = test: Urinary Metabolic (3-hydroxy-N-methylacetaminophen) profile in the mouse 24 hr after dose of 3 mmol/kg of the compound; assay type: ADME, organism-based, Urine; conditions: in vivo
Mus musculus [9] = test: Time course of Distribution of Radioactivity in Mice lungs/heart after 3 mmol/kg dose of the Compound after 24 h; assay type: ADME, organism-based, Lung; conditions: in vivo; outline: as §1
Mus musculus [10] = test: Time course of Distribution of Radioactivity in Mice blood after 3 mmol/kg dose of the Compound after 1 h; assay type: ADME, organism-based; conditions: in vivo; outline: as §1
Mus musculus [11] = test: Time course of Distribution of Radioactivity in Mice stomach after 3 mmol/kg dose of the Compound after 24 h; assay type: ADME, organism-based; conditions: in vivo; outline: as §1
Mus musculus [12] = test: Time course of Distribution of Radioactivity in Mice Liver after 3 mmol/kg dose of the Compound after 24 h; assay type: ADME, organism-based; conditions: in vivo; outline: as §1
Mus musculus [13] = test: Time course of Distribution of Radioactivity in Mice Liver after 3 mmol/kg dose of the Compound after 3 h; assay type: ADME, organism-based; conditions: in vivo; outline: as §1
Mus musculus [14] = test: Urinary Metabolic (Acetaminophen) profile in the mouse 24 h after dose of 3 mmol/kg of the compound; assay type: ADME, organism-based, Urine; conditions: in vivo
Mus musculus [15] = test: Time course of Distribution of Radioactivity in Mice kidney after 3 mmol/kg dose of the Compound after 1 h; assay type: ADME, organism-based; conditions: in vivo; outline: as §1
Mus musculus [16] = test: Time course of Distribution of Radioactivity in Mice stomach after 3 mmol/kg dose of the Compound after 3 h; assay type: ADME, organism-based; conditions: in vivo; outline: as §1
Mus musculus [17] = test: Time course of Distribution of Radioactivity in Mice Urine after 3 mmol/kg dose of the Compound after 3 h; assay type: ADME, organism-based; conditions: in vivo; outline: as §1
Mus musculus [18] = test: Time course of Distribution of Radioactivity in Mice spleen after 3 mmol/kg dose of the Compound after 3 h; assay type: ADME, organism-based; conditions: in vivo; outline: as §1
Mus musculus [19] = test: Hepatotoxicity in Swiss-Webster Mice Caused by compound at 500 mg/kg (i.p.) dose; 9/10; assay type: functional; conditions: route intraperitoneal
Outline: (§2)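 Male Swiss-Webster mice (20 g), groups of 10, were given a single ip dose of drug in saline with no pretreatment. Survivors were decapitated at 24 h and counted. Plasma ALT was measured, and liver sections (formalin-fixed, paraffin, H&E) were scored for necrosis severity in survivors. Values are means ± SE.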

Mus musculus [20] = test: Time course of Distribution of Radioactivity in Mice intestine after 3 mmol/kg dose of the Compound after 1 h; assay type: ADME, organism-based; conditions: in vivo; outline: as §1
Mus musculus [21] = test: Time course of Distribution of Radioactivity in Mice kidney after 3 mmol/kg dose of the Compound after 24 h; assay type: ADME, organism-based; conditions: in vivo; outline: as §1
Mus musculus [22] = test: Time course of Distribution of Radioactivity in Mice brain after 3 mmol/kg dose of the Compound after 3 h; assay type: ADME, organism-based; conditions: in vivo; outline: as §1
Mus musculus [23] = test: Time course of Distribution of Radioactivity in Mice intestine after 3 mmol/kg dose of the Compound after 3 h; assay type: ADME, organism-based; conditions: in vivo; outline: as §1
Mus musculus [24] = test: Urinary Metabolic (3-methoxy-N-methylacetaminophen) profile in the mouse 24 hr after dose of 3 mmol/kg of the compound; assay type: ADME, organism-based, Urine; conditions: in vivo
Mus musculus [25] = test: Time course of Distribution of Radioactivity in Mice feces after 3 mmol/kg dose of the Compound after 3 h; assay type: ADME, organism-based; conditions: in vivo; outline: as §1
Mus musculus [26] = test: Time course of Distribution of Radioactivity in Mice feces after 3 mmol/kg dose of the Compound after 1 hr; assay type: ADME, organism-based; conditions: in vivo; outline: as §1
Mus musculus [27] = test: Time course of Distribution of Radioactivity in Mice brain after 3 mmol/kg dose of the Compound after 1 h; assay type: ADME, organism-based; conditions: in vivo; outline: as §1
Mus musculus [28] = test: (§3) Hepatotoxicity in Swiss-Webster Mice Caused by compound at 500 mg/kg (i.p.) dose; assay type: functional; conditions: route intraperitoneal; outline: as §2
Mus musculus [29] = test: Time course of Distribution of Radioactivity in Mice kidney after 3 mmol/kg dose of the Compound after 3 h; assay type: ADME, organism-based; conditions: in vivo; outline: as §1
Mus musculus [30] = test: Time course of Distribution of Radioactivity in Mice Urine after 3 mmol/kg dose of the Compound after 1 h; assay type: ADME, organism-based; conditions: in vivo; outline: as §1
Mus musculus [31] = test: Hepatotoxicity in Swiss-Webster Mice Caused by compound at 1000 mg/kg (i.p.) dose; 5/10; conditions: route intraperitoneal
Mus musculus [32] = test: Time course of Distribution of Radioactivity in Mice Liver after 3 mmol/kg dose of the Compound after 1 h; assay type: ADME, organism-based; conditions: in vivo; outline: as §1
Mus musculus [33] = test: Time course of Distribution of Radioactivity in Mice brain after 3 mmol/kg dose of the Compound after 24 h; assay type: ADME, organism-based; conditions: in vivo; outline: as §1
Mus musculus [34] = test: Time course of Distribution of Radioactivity in Mice lungs/heart after 3 mmol/kg dose of the Compound after 3 h; assay type: ADME, organism-based, Lung; conditions: in vivo; outline: as §1
Mus musculus [35] = organism: Mus musculus; test: Analgesic activity determined in mice using the Bradykinin-induced Writhing test; assay type: organism-based
Outline: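 Male CD1 mice (15–20 g), test drug given orally 15 min before bradykinin ip (4 μg in 0.2 mL sterile water), then a second bradykinin injection (0.2 μg/0.1 mL) 15 min later. Writhing was scored over the next 10 min, with control groups of 10 mice. ED50 was derived by log-probit analysis from at least five doses, with 95% limits.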

Mus musculus [36] = test: Time course of Distribution of Radioactivity in Mice Urine after 3 mmol/kg dose of the Compound after 24 h; assay type: ADME, organism-based; conditions: in vivo; outline: as §1
Mus musculus [37] = test: Time course of Distribution of Radioactivity in Mice stomach after 3 mmol/kg dose of the Compound after 1 h; assay type: ADME, organism-based; conditions: in vivo; outline: as §1
Mus musculus [38] = test: as §3; assay type: functional, organism-based; design: dose 500 mg/kg
Outline: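 Male Swiss-Webster mice (20 g), groups of 10, dosed ip in saline; some groups pretreated with phenobarbital (80 mg/kg ip at 72, 60, 48, 24 h), cobaltous chloride (30 mg/kg ip at 48, 36, 24, 12 h) or neat piperonyl butoxide (1360 mg/kg ip, 30 min before). Survivors killed at 24 h; plasma ALT measured, liver H&E sections scored for necrosis; means ± SE.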

Mus musculus [39] = test: Urinary Metabolic (N-methylacetaminophen) profile in the mouse 24 hr after dose of 3 mmol/kg of the compound; assay type: ADME, organism-based, Urine; conditions: in vivo

CC(=O)N(C)c1ccc(O)cc1
Radioactivity (Mus musculus [1]): 1.58 nM equiv (mg of tissue)-1
Radioactivity (Mus musculus [2]): 0.61 nM equiv (mg of tissue)-1
Radioactivity (Mus musculus [3]): 1.78 nM equiv (mg of tissue)-1
Radioactivity (Mus musculus [4]): 74.5 nM equiv mg-1
Radioactivity (Mus musculus [5]): 14.6 nM equiv (ml of blood)-1
Radioactivity (Mus musculus [6]): 0.03 nM equiv (mg of tissue)-1
Radioactivity (Mus musculus [7]): 501 nM equiv (ml of blood)-1
Administered dose (Mus musculus [8]): 0.6%
Radioactivity (Mus musculus [9]): 0.03 nM equiv (mg of tissue)-1
Radioactivity (Mus musculus [10]): 1855 nM equiv (ml of blood)-1
Radioactivity (Mus musculus [11]): 0.08 nM equiv (mg of tissue)-1
Radioactivity (Mus musculus [12]): 0.05 nM equiv (mg of tissue)-1
Radioactivity (Mus musculus [13]): 0.6 nM equiv (mg of tissue)-1
Administered dose (Mus musculus [14]): 1.9%
Radioactivity (Mus musculus [15]): 3.73 nM equiv (mg of tissue)-1
Radioactivity (Mus musculus [16]): 0.87 nM equiv (mg of tissue)-1
Radioactivity (Mus musculus [17]): 3200 nM equiv (ml of urine)-1
Radioactivity (Mus musculus [18]): 0.13 nM equiv (mg of tissue)-1
Survivors at 24 h (Mus musculus [19]): 9
Radioactivity (Mus musculus [20]): 2.17 nM equiv (mg of tissue)-1
Radioactivity (Mus musculus [21]): 0.05 nM equiv (mg of tissue)-1
Radioactivity (Mus musculus [22]): 0.05 nM equiv (mg of tissue)-1
Radioactivity (Mus musculus [23]): 1.52 nM equiv (mg of tissue)-1
Administered dose (Mus musculus [24]): 13.7%
Radioactivity (Mus musculus [25]): 3.17 nM equiv mg-1
Radioactivity (Mus musculus [26]): 0.03 nM equiv mg-1
Radioactivity (Mus musculus [27]): 1.03 nM equiv (mg of tissue)-1
Hepatic necrosis in survivors (Mus musculus [28]): 0
Radioactivity (Mus musculus [29]): 0.49 nM equiv (mg of tissue)-1
Radioactivity (Mus musculus [30]): 7.67 nM equiv (ml of urine)-1
Survivors at 24 h (Mus musculus [31]): 5
Radioactivity (Mus musculus [32]): 3.16 nM equiv (mg of tissue)-1
Radioactivity (Mus musculus [33]): 0.01 nM equiv (mg of tissue)-1
Radioactivity (Mus musculus [34]): 0.13 nM equiv (mg of tissue)-1
ED50 (Mus musculus [35]): > 200 mg/kg
Radioactivity (Mus musculus [36]): 6978 nM equiv (ml of urine)-1
Radioactivity (Mus musculus [37]): 0.21 nM equiv (mg of tissue)-1
Plasma ALT at 24 h (Mus musculus [38]): 27 mU ml-1 and 32 mU ml-1
Administered dose (Mus musculus [39]): 78.9%
